Results: ChEMBL document CHEMBL1153644, “Synthesis and analgesic and anti-inflammatory activities 6-substituted-3(2H)-pyridazinone-2-acetyl-2-(p-substituted/nonsubstituted benzal)hydrazone derivatives” (Eur J Med Chem, 2009)

Columns and labels:
Mus musculus [1] = experiment: Gastrointestinal toxicity in Swiss albino mouse assessed as ulcerogenic effect at 100 mg/kg, po; type: organism-based; design: dose 100 mg/kg, route oral; conditions: in vivo
Method in brief: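 Male Swiss albino mice (20–25 g), food withdrawn one day before with water allowed, at least six per group. Dosed orally as a suspension in distilled water with 0.5% CMC; controls got vehicle. Taken from the p-benzoquinone writhing test (i.p. 2.5% PBQ 60 min post-dose), then killed under deep ether anesthesia. Stomachs were opened along the great curvature and checked under a dissecting microscope for lesions or bleeding; scored as ulcerated/total animals.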

Mus musculus [2] = experiment: Antiinflammatory activity in Swiss albino mouse assessed as inhibition of carrageenan-induced paw edema at 10 mg/kg, po administered before 60 mins of carrageenan-challenge measured after 90 mins; type: functional
Method in brief: (§1)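 Fasted male Swiss albino mice (20–25 g), n≥6, were dosed orally in 0.5% CMC suspension, with vehicle for controls. Carrageenan (0.5 mg/25 μl in saline) was injected subplantar into the right hind paw and saline into the left. The right–left footpad thickness difference was measured by dial caliper every 90 min over 6 h. Inhibition was calculated versus control, mean ± SEM.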

Mus musculus [3] = experiment: Antiinflammatory activity in Swiss albino mouse assessed as inhibition of carrageenan-induced paw edema at 10 mg/kg, po administered before 60 mins of carrageenan-challenge measured after 180 mins; type: functional; method in brief: as §1
Mus musculus [4] = experiment: Antiinflammatory activity in Swiss albino mouse assessed as inhibition of carrageenan-induced paw edema at 10 mg/kg, po administered before 60 mins of carrageenan-challenge measured after 360 mins; type: functional; method in brief: as §1
Mus musculus [5] = experiment: Antiinflammatory activity in Swiss albino mouse assessed as inhibition of carrageenan-induced paw edema at 10 mg/kg, po administered before 60 mins of carrageenan-challenge measured after 270 mins; type: functional; method in brief: as §1
Mus musculus [6] = experiment: Analgesic activity in Swiss albino mouse assessed as inhibition of para-benzoquinone-induced abdominal writhing response at 100 mg/kg, po administered 60 mins prior to para-benzoquinone challenge measured after 15 mins; type: functional, Abdomen; design: scale not given: the % may be the effect or the level left
Method in brief: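 Male Swiss albino mice (20–25 g) were fasted overnight with water allowed, at least 6 per group. Oral dosing used a 0.5% CMC suspension, and vehicle was given to controls. Then 0.1 ml/10 g of 2.5% (v/v) p-benzoquinone was injected i.p. Writhings were counted for 15 min, starting 5 min after injection. Inhibition is expressed as % of control, mean ± SEM, ANOVA/Student–Newman–Keuls.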

| SMILES | Activity (Mus musculus [1]) | other results |
| --- | --- | --- |
| COc1ccc2c(c1)c(CC(=O)O)c(C)n2C(=O)c1ccc(Cl)cc1 [INDOMETHACIN] | Toxic | inhibition in vivo at 10 mg/kg (Mus musculus [2]): 34.4%; inhibition in vivo at 10 mg/kg (Mus musculus [3]): 32.8%; inhibition in vivo at 10 mg/kg (Mus musculus [4]): 40.4%; inhibition in vivo at 10 mg/kg (Mus musculus [5]): 37.4% |
| CC(=O)Oc1ccccc1C(=O)O [ASPIRIN] | Toxic | Activity (Mus musculus [6]): 48.7% |
| Cc1ccc(/C=N/NC(=O)Cn2nc(N3CCN(c4ccc(Cl)cc4)CC3)ccc2=O)cc1 | Non-toxic | – |
| COc1ccc(/C=N/NC(=O)Cn2nc(N3CCN(c4ccccn4)CC3)ccc2=O)cc1 | Non-toxic | – |
| COc1ccc(/C=N/NC(=O)Cn2nc(N3CCN(c4ccc(Cl)cc4)CC3)ccc2=O)cc1 | Non-toxic | – |
| Cc1ccc(/C=N/NC(=O)Cn2nc(N3CCN(c4cccc(Cl)c4)CC3)ccc2=O)cc1 | Non-toxic | – |
| COc1ccc(/C=N/NC(=O)Cn2nc(N3CCN(c4cccc(Cl)c4)CC3)ccc2=O)cc1 | Non-toxic | – |
| Cc1ccc(/C=N/NC(=O)Cn2nc(N3CCN(c4ccccn4)CC3)ccc2=O)cc1 | Non-toxic | – |
